Test results taken from ChEMBL document CHEMBL1148978, “Lignan derivatives and a norditerpene from the seeds of Vitex negundo” (J Nat Prod, 2004).
Active and inactive are the calls of the source. The calls are words filed in the database; no cut-off is given here.

Key:
[1] = Antioxidant activity assessed as inhibition of lipid peroxidation at 0.5 mM after 5 days by ferric-thiocyanate method; assay type: functional
In short: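 Linoleic acid peroxidation: 2.51% linoleic acid in EtOH mixed with 0.05 M phosphate buffer pH 7.0, EtOH and water. Sample added from 10 mM EtOH stock, 0.5 mM final. Capped vial kept in dark at 40 °C for 5 days. Aliquot diluted in 75% EtOH, ammonium thiocyanate and ferrous chloride in HCl added, A500 read after 3 min. Blank lacks compound.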

[2] = tested on: Radical scavenging activity; experiment: Antioxidant activity assessed as DPPH radical scavenging activity at 0.02 mM; assay type: functional
In short: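 Sample in EtOH (0.02 mM final) added to 0.1 M acetate buffer pH 5.5 plus 0.5 mM DPPH in EtOH. Mixture stood 30 min at room temperature. Modified from a published DPPH method.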

With `COc1cc(-c2c(O)c(C=O)cc3cc(OC)c(O)cc23)ccc1O` the Activity [1] was “Active” and the Activity [2] was “Active”.

For `COc1cc(-c2c3c(cc4cc(OC)c(O)cc24)C(=O)NC3)ccc1O`, the Activity [1] was “Active” and the Activity [2] was “Active”.

For `COc1cc(-c2cc(C=O)cc3cc(OC)c(O)cc23)ccc1O`, the Activity [1] was “Active” and the Activity [2] was “Active”.

In the case of `COc1cc(-c2c3c(cc4cc(OC)c(O)cc24)C(=O)OC3)ccc1O`, the Activity [1] is reported as “Active” and the Activity [2] is reported as “Active”.

With `COc1cc([C@H]2c3c(ccc(O)c3OC)C=C(C=O)[C@@H]2CO)ccc1O` the Activity [1] was “Active” and the Activity [2] was “Active”.

With `COc1cc([C@H]2c3cc(O)c(OC)cc3C=C(C=O)[C@@H]2CO)ccc1O` the Activity [1] was “Active” and the Activity [2] was “Active”.
